pIC50, pKi: −log10 of the molar value.
Tests used:
[1] = molecular target: T1, Glutamine synthetase, chloroplastic (Zea mays, UniProt P25462); assay: Inhibition of Zea mays cv. Jeff (maize) leaf glutamine synthetase using L-glutamate as substrate assessed as inorganic phosphate production after 20 min by malachite green assay relative to control
T1 sequence (P25462 whole entry): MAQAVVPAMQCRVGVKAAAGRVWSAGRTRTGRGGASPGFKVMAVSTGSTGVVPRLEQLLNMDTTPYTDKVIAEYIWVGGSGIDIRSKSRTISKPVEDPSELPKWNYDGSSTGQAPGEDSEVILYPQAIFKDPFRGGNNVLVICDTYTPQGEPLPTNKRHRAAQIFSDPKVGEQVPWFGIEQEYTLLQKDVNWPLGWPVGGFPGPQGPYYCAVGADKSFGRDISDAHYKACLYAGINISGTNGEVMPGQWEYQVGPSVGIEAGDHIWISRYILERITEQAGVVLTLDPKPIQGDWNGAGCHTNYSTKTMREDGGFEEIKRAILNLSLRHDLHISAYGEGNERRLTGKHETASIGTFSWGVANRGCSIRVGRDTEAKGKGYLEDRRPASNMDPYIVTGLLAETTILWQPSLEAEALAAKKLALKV
In short: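 GS purified from three-leaf-stage maize seedling leaves by ammonium sulfate, DEAE-Sephacel, Reactive Blue flow-through and Mono-Q steps. Inhibitor adjusted to pH 7.4 with KOH, 0.001–5 mM; IC50 by probit method.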

[2] = molecular target: T2, Glutamine synthetase, chloroplastic (Zea mays) (UniProt P25462); assay: Inhibition of Zea mays cv. Jeff (maize) leaf glutamine synthetase using L-glutamate as substrate assessed as inorganic phosphate production at 1 mM after 20 min by malachite green assay relative to control
T2 sequence (whole entry): T1 sequence (P25462 whole entry)

[3] = molecular target: T1, Glutamine synthetase, chloroplastic; assay: Un-competitive inhibition of Zea mays cv. Jeff (maize) leaf glutamine synthetase using ATP as substrate Lineweaver-Burk plot analysis
In short: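 With purified maize leaf GS in the biosynthetic assay (Pi by malachite green, 35 °C), ATP was varied at seven levels from 0.2 to 1 mM with L-glutamate fixed at 50 mM. Four inhibitor levels, 0.5- to 3-fold the I50, each at least in triplicate. Lineweaver–Burk plots were used, and Ki came from Dixon replots. Values are means ± SEM.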

[4] = molecular target: T1, Glutamine synthetase, chloroplastic; assay: Non-competitive inhibition of Zea mays cv. Jeff( maize) leaf glutamine synthetase using L-glutamate as substrate Lineweaver-Burk plot analysis

With `O=P(O)(O)C(Nc1c(Cl)cccc1Cl)P(=O)(O)O` [2,6-DICHLOROPHENYLAMINOMETHYLENEBISPHOSPHONIC ACID] the pIC50 [1] was 4.82 and the inhibition [2] was 81.1%.

For `O=P(O)(O)C(O)c1c(Cl)cccc1Cl` (centres undefined), the inhibition [2] was 10.7%.

In the case of `O=P(O)(O)C(Nc1cccc(Cl)c1Cl)P(=O)(O)O` [2,3-DICHLOROPHENYLAMINOMETHYLENEBISPHOSPHONIC ACID], the pIC50 [1] was 4.89 and the inhibition [2] was 84.9%.

For `COc1cccc(C(N)P(=O)(O)O)c1OC` (centres undefined), the inhibition [2] was -1.2%.

With `O=P(O)(O)C(O)c1cccc(Cl)c1Cl` (centres undefined) [(2,3-DICHLOROPHENYL)(HYDROXY)METHYLPHOSPHONIC ACID] the pIC50 [1] was 2.94 and the inhibition [2] was 47.2%.

`O=P(O)(O)C(O)c1ccc(Cl)c(Cl)c1` (centres undefined) showed an inhibition [2] of 14.6%.

`O=P(O)(O)C(O)c1ccc(Cl)cc1` (centres undefined) gave an inhibition [2] of 8.3%.

Work on `O=P(O)(O)C(Nc1cc(Cl)cc(Cl)c1)P(=O)(O)O` [(3,5-DICHLOROPHENYLAMINO)METHYLENEDIPHOSPHONIC ACID] yielded a pIC50 [1] of 5.12, an inhibition [2] of 86.3% and a pKi [3] of 5.19. For the same molecule, the pKi [4] was 5.14.

With `NC(c1ccccc1)P(=O)(O)O` (centres undefined) the inhibition [2] was 13.6%.

`O=P(O)(O)C(Nc1cc(Cl)ccc1Cl)P(=O)(O)O` [2,5-DICHLOROPHENYLAMINOMETHYLENEBISPHOSPHONIC ACID] showed a pIC50 [1] of 4.41 and an inhibition [2] of 79.1%.

`O=P(O)(O)C(O)c1cccc(Cl)c1` (centres undefined) showed an inhibition [2] of 12.3%.

Work on `Cc1cc(C)cc(NC(P(=O)(O)O)P(=O)(O)O)c1` [3,5-DIMETHYLPHENYLAMINOMETHYLENEBISPHOSPHONIC ACID] yielded a pIC50 [1] of 4.25, an inhibition [2] of 67.5% and a pKi [3] of 4.26. It also gave a pKi [4] of 4.28.

Work on `O=P(O)(O)C(Nc1ccc(Cl)c(Cl)c1)P(=O)(O)O` [3,4-DICHLOROPHENYLAMINOMETHYLENEBISPHOSPHONIC ACID] yielded a pIC50 [1] of 4.50 and an inhibition [2] of 73.8%.

For `O=P(O)(O)C(Nc1ccc(Cl)cc1Cl)P(=O)(O)O` [2,4-DICHLOROPHENYLAMINOMETHYLENEBISPHOSPHONIC ACID], the pIC50 [1] was 4.67 and the inhibition [2] was 79.7%.

Molecule `NC(c1ccccc1F)P(=O)(O)O` (centres undefined) [AMINO(2-FLUOROPHENYL)METHYLPHOSPHONIC ACID] has a pIC50 [1] of 2.00 and an inhibition [2] of 26.7%.

Molecule `NC(c1cccc(Cl)c1Cl)P(=O)(O)O` (centres undefined) [AMINO(2,3-DICHLOROPHENYL)METHYLPHOSPHONIC ACID] has a pIC50 [1] of 2.98 and an inhibition [2] of 47.7%.

In the case of `NC(c1ccccc1Cl)P(=O)(O)O` (centres undefined) [AMINO(2-CHLOROPHENYL)METHYLPHOSPHONIC ACID], the pIC50 [1] was 2.24 and the inhibition [2] was 36.3%.

Molecule `NC(c1ccc(Cl)cc1Cl)P(=O)(O)O` (centres undefined) [AMINO(2,4-DICHLOROPHENYL)METHYLPHOSPHONIC ACID] has a pIC50 [1] of 2.58 and an inhibition [2] of 40.7%.

`NC(c1cccc(F)c1)P(=O)(O)O` (centres undefined) gave an inhibition [2] of 7.9%.

In the case of `NC(c1ccccc1Br)P(=O)(O)O` (centres undefined) [AMINO(2-BROMOPHENYL)METHYLPHOSPHONIC ACID], the pIC50 [1] was 2.39 and the inhibition [2] was 42.5%.

With `O=P(O)(O)C(O)c1ccccc1Cl` (centres undefined) [(2-CHLOROPHENYL)(HYDROXY)METHYLPHOSPHONIC ACID] the pIC50 [1] was 2.18 and the inhibition [2] was 27%.

With `NC(c1cccc(Cl)c1)P(=O)(O)O` (centres undefined) the inhibition [2] was 8.1%.

Work on `O=P(O)(O)C(O)c1ccc(Cl)cc1Cl` (centres undefined) [(2,4-DICHLOROPHENYL)(HYDROXY)METHYLPHOSPHONIC ACID] yielded a pIC50 [1] of 2.32 and an inhibition [2] of 31.9%.

`O=P(O)(O)C(Nc1ccc(Cl)cc1)P(=O)(O)O` [(4-CHLOROPHENYLAMINO)METHYLENEDIPHOSPHONIC ACID] was tested, and the pIC50 [1] was 4.68 and the inhibition [2] was 79.1%.
